Assay results published in ChEMBL document CHEMBL4422685, “Design, synthesis and evaluation of a series of 5-methoxy-2,3-naphthalimide derivatives as AcrB inhibitors for the reversal of bacterial resistance” (Bioorg Med Chem Lett, 2019).
Values belong to the compound of their own block, whether it stands above or below them. The source made the active and inactive calls. No cut-off for these calls is given here.

What was measured:
Escherichia coli [1] = test: Toxicity against wild-type drug-resistant Escherichia coli […] at 128 ug/ml; format: organism-based; conditions: in vivo
Method in brief: (§1)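 MIC determination against wild-type resistant E. coli BW25113 and an isogenic acrB-deleted strain; highest concentration tested 128 mg/L.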

Escherichia coli [2] = test: Toxicity against AcrB deficient Escherichia coli AcrB lacking at 128 ug/ml; format: organism-based; conditions: in vivo; method in brief: as §1
[3] = target: T1, Multidrug efflux pump subunit AcrB (Escherichia coli (strain K12)) (UniProt P31224); test: Inhibition of AcrB in wild-type drug-resistant Escherichia coli […] assessed as potentiation of chloramphenicol-induced antimicrobial activity by measuring chloramphenicol MIC at 8 ug/ml by checkerboard titration method (Rvb =16 ug/ml)
T1 sequence (whole entry): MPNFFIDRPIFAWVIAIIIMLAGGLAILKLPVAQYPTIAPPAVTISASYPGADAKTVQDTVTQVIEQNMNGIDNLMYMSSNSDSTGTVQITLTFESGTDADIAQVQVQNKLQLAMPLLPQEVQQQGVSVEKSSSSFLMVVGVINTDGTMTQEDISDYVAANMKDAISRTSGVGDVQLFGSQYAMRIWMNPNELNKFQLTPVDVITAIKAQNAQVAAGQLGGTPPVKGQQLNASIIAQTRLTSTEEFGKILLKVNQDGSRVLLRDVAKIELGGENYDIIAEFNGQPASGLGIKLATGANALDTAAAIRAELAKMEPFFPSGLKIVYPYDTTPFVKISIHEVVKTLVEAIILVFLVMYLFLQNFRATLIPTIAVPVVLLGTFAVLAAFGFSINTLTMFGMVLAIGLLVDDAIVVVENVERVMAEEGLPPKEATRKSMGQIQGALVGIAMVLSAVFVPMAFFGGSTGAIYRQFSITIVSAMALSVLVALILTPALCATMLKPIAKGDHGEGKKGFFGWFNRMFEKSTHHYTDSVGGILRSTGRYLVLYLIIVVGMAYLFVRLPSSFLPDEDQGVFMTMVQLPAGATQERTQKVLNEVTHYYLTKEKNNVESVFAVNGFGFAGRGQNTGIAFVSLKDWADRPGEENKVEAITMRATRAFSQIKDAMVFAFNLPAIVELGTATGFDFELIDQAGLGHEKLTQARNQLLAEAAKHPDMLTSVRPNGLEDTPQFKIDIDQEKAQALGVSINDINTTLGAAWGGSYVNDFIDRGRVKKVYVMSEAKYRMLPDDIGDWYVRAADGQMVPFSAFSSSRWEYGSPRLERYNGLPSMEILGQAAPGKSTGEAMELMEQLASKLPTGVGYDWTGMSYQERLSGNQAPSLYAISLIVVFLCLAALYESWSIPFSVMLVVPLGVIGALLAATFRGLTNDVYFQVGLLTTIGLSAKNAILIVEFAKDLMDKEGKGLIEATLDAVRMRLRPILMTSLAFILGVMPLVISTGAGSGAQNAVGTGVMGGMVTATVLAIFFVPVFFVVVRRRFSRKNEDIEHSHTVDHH

[4] = target: T1, Multidrug efflux pump subunit AcrB (Escherichia coli (strain K12)); test: Inhibition of AcrB in wild-type drug-resistant Escherichia coli BW2113 assessed as potentiation of chloramphenicol-induced antimicrobial activity by measuring chloramphenicol MIC at 16 ug/ml by checkerboard titration method (Rvb =16 ug/ml)
[5] = target: T1, Multidrug efflux pump subunit AcrB (Escherichia coli (strain K12)); test: Inhibition of AcrB in wild-type drug-resistant Escherichia coli […] assessed as potentiation of chloramphenicol-induced antimicrobial activity by measuring chloramphenicol MIC at 32 ug/ml by checkerboard titration method (Rvb =16 ug/ml)
[6] = target: T1, Multidrug efflux pump subunit AcrB (Escherichia coli (strain K12)); test: Inhibition of AcrB in wild-type drug-resistant Escherichia coli […] assessed as potentiation of chloramphenicol-induced antimicrobial activity by measuring chloramphenicol MIC at 64 ug/ml by checkerboard titration method (Rvb =16 ug/ml)
[7] = target: T1, Multidrug efflux pump subunit AcrB (Escherichia coli (strain K12)); test: Inhibition of AcrB in wild-type drug-resistant Escherichia coli […] assessed as potentiation of chloramphenicol-induced antimicrobial activity by measuring chloramphenicol MIC at 128 ug/ml by checkerboard titration method (Rvb =16 ug/ml)
[8] = target: T1, Multidrug efflux pump subunit AcrB (Escherichia coli (strain K12)); test: Inhibition of AcrB in wild-type drug-resistant Escherichia coli […] assessed as potentiation of erythromycin-induced antimicrobial activity by measuring erythromycin MIC at 8 ug/ml by checkerboard titration method (reference value: 64 ug/ml)
[9] = target: T1, Multidrug efflux pump subunit AcrB (Escherichia coli (strain K12)); test: Inhibition of AcrB in wild-type drug-resistant Escherichia coli […] assessed as potentiation of erythromycin-induced antimicrobial activity by measuring erythromycin MIC at 16 ug/ml by checkerboard titration method (reference value: 64 ug/ml)
[10] = target: T1, Multidrug efflux pump subunit AcrB (Escherichia coli (strain K12)); test: Inhibition of AcrB in wild-type drug-resistant Escherichia coli […] assessed as potentiation of erythromycin-induced antimicrobial activity by measuring erythromycin MIC at 32 ug/ml by checkerboard titration method (reference value: 64 ug/ml)
[11] = target: T1, Multidrug efflux pump subunit AcrB (Escherichia coli (strain K12)); test: Inhibition of AcrB in wild-type drug-resistant Escherichia coli […] assessed as potentiation of erythromycin-induced antimicrobial activity by measuring erythromycin MIC at 64 ug/ml by checkerboard titration method (reference value: 64 ug/ml)
[12] = target: T1, Multidrug efflux pump subunit AcrB (Escherichia coli (strain K12)); test: Inhibition of AcrB in wild-type drug-resistant Escherichia coli […] assessed as potentiation of erythromycin-induced antimicrobial activity by measuring erythromycin MIC at 128 ug/ml by checkerboard titration method (reference value: 64 ug/ml)
[13] = target: T1, Multidrug efflux pump subunit AcrB (Escherichia coli (strain K12)); test: Inhibition of AcrB in wild-type drug-resistant Escherichia coli […] assessed as potentiation of tetraphenyl phosphonium chloride-induced antimicrobial activity by measuring tetraphenyl phosphonium chloride MIC at 8 ug/ml by checkerboard titration method (reference value: 1024 ug/ml)
[14] = target: T1, Multidrug efflux pump subunit AcrB (Escherichia coli (strain K12)); test: Inhibition of AcrB in wild-type drug-resistant Escherichia coli […] assessed as potentiation of tetraphenyl phosphonium chloride-induced antimicrobial activity by measuring tetraphenyl phosphonium chloride MIC at 16 ug/ml by checkerboard titration method (reference value: 1024 ug/ml)
[15] = target: T1, Multidrug efflux pump subunit AcrB (Escherichia coli (strain K12)); test: Inhibition of AcrB in wild-type drug-resistant Escherichia coli […] assessed as potentiation of tetraphenyl phosphonium chloride-induced antimicrobial activity by measuring tetraphenyl phosphonium chloride MIC at 32 ug/ml by checkerboard titration method (reference value: 1024 ug/ml)
[16] = target: T1, Multidrug efflux pump subunit AcrB (Escherichia coli (strain K12)); test: Inhibition of AcrB in wild-type drug-resistant Escherichia coli […] assessed as potentiation of tetraphenyl phosphonium chloride-induced antimicrobial activity by measuring tetraphenyl phosphonium chloride MIC at 64 ug/ml by checkerboard titration method (reference value: 1024 ug/ml)
[17] = target: T1, Multidrug efflux pump subunit AcrB (Escherichia coli (strain K12)); test: Inhibition of AcrB in wild-type drug-resistant Escherichia coli […] assessed as potentiation of tetraphenyl phosphonium chloride-induced antimicrobial activity by measuring tetraphenyl phosphonium chloride MIC at 128 ug/ml by checkerboard titration method (reference value: 1024 ug/ml)
[18] = target: T1, Multidrug efflux pump subunit AcrB (Escherichia coli (strain K12)); test: Inhibition of AcrB in wild-type drug-resistant Escherichia coli […] assessed as potentiation of levofloxacin-induced antimicrobial activity by measuring levofloxacin MIC at 8 ug/ml by checkerboard titration method (reference value: 0.063 ug/ml)
[19] = target: T1, Multidrug efflux pump subunit AcrB (Escherichia coli (strain K12)); test: Inhibition of AcrB in wild-type drug-resistant Escherichia coli […] assessed as potentiation of levofloxacin-induced antimicrobial activity by measuring levofloxacin MIC at 16 ug/ml by checkerboard titration method (reference value: 0.063 ug/ml)
[20] = target: T1, Multidrug efflux pump subunit AcrB (Escherichia coli (strain K12)); test: Inhibition of AcrB in wild-type drug-resistant Escherichia coli […] assessed as potentiation of levofloxacin-induced antimicrobial activity by measuring levofloxacin MIC at 32 ug/ml by checkerboard titration method (reference value: 0.063 ug/ml)
[21] = target: T1, Multidrug efflux pump subunit AcrB (Escherichia coli (strain K12)); test: Inhibition of AcrB in wild-type drug-resistant Escherichia coli […] assessed as potentiation of levofloxacin-induced antimicrobial activity by measuring levofloxacin MIC at 64 ug/ml by checkerboard titration method (reference value: 0.063 ug/ml)
[22] = target: T1, Multidrug efflux pump subunit AcrB (Escherichia coli (strain K12)); test: Inhibition of AcrB in wild-type drug-resistant Escherichia coli […] assessed as potentiation of levofloxacin-induced antimicrobial activity by measuring levofloxacin MIC at 128 ug/ml by checkerboard titration method (reference value: 0.063 ug/ml)
[23] = target: T1, Multidrug efflux pump subunit AcrB (Escherichia coli (strain K12)); test: Inhibition of AcrB in wild-type drug-resistant Escherichia coli […] assessed as reduction in glucose-induced nile red efflux at 500 uM by fluorescence assay
Method in brief: (§2)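 E. coli cells (wild-type resistant with active pump, acrB-deleted, or wild-type plus compound) preloaded with Nile Red before fluorescence recording. Efflux triggered at 100 s by adding 0.2% glucose. Fluorescence traces followed; experiments with different cell batches on three different days.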

Escherichia coli [24] = test: Induction of Escherichia coli outer membrane permeabilization assessed as increase in nitrocefin hydrolysis at 128 ug/ml by spectroscopic method; format: organism-based
[25] = target: T1, Multidrug efflux pump subunit AcrB (Escherichia coli (strain K12)); test: Inhibition of AcrB in wild-type drug-resistant Escherichia coli […] assessed as reduction in glucose-induced nile red efflux at 200 uM by fluorescence assay; method in brief: as §2
[26] = Solubility of the compound in DMSO; format: physicochemical

Compound: COc1cccc2cc3c(cc12)C(=O)N(C(C)(C)C)C3=O
Activity (Escherichia coli [1]): Non-Toxic
Activity (Escherichia coli [2]): Non-Toxic
MIC [3]: 16 µg/mL
MIC [4]: 16 µg/mL
MIC [5]: 16 µg/mL
MIC [6]: 16 µg/mL
MIC [7]: 16 µg/mL
MIC [8]: 64 µg/mL
MIC [9]: 64 µg/mL
MIC [10]: 64 µg/mL
MIC [11]: 32 µg/mL
MIC [12]: 32 µg/mL
MIC [13]: 1020 µg/mL
MIC [14]: 1020 µg/mL
MIC [15]: 1020 µg/mL
MIC [16]: 1020 µg/mL
MIC [17]: 512 µg/mL
MIC [18]: 0.063 µg/mL
MIC [19]: 0.063 µg/mL
MIC [20]: 0.063 µg/mL
MIC [21]: 0.063 µg/mL
MIC [22]: 0.063 µg/mL
inhibition [23]: 100%
Activity (Escherichia coli [24]): Non-Toxic
inhibition [25]: Active

Compound: COc1cccc(N2C(=O)c3cc4cccc(OC)c4cc3C2=O)c1
solubility [26]: Insoluble

Compound: COc1cccc2cc3c(cc12)C(=O)N(Cc1ccccc1Cl)C3=O
Activity (Escherichia coli [1]): Non-Toxic
Activity (Escherichia coli [2]): Non-Toxic
MIC [3]: 16 µg/mL
MIC [4]: 16 µg/mL
MIC [5]: 16 µg/mL
MIC [6]: 16 µg/mL
MIC [7]: 16 µg/mL
MIC [8]: 64 µg/mL
MIC [9]: 64 µg/mL
MIC [10]: 64 µg/mL
MIC [11]: 64 µg/mL
MIC [12]: 32 µg/mL
MIC [13]: 1020 µg/mL
MIC [14]: 1020 µg/mL
MIC [15]: 1020 µg/mL
MIC [16]: 1020 µg/mL
MIC [17]: 512 µg/mL
MIC [18]: 0.063 µg/mL
MIC [19]: 0.063 µg/mL
MIC [20]: 0.063 µg/mL
MIC [21]: 0.063 µg/mL
MIC [22]: 0.063 µg/mL

More lines, now with the values ahead:

solubility [26]: Insoluble
Compound: COc1cccc2cc3c(cc12)C(=O)N(CCc1ccccc1Cl)C3=O

solubility [26]: Insoluble
Compound: COc1ccccc1N1C(=O)c2cc3cccc(OC)c3cc2C1=O

solubility [26]: Insoluble
Compound: COc1cccc2cc3c(cc12)C(=O)N(Cc1ccc(F)cc1)C3=O

solubility [26]: Insoluble
Compound: COc1cccc2cc3c(cc12)C(=O)N(c1cccc(C)c1)C3=O

solubility [26]: Insoluble
Compound: COc1cccc2cc3c(cc12)C(=O)N(CCc1ccc(F)cc1)C3=O
